From ChEMBL document CHEMBL3393024, “Multidrug resistance-reversal effects of resin glycosides from Dichondra repens” (Bioorg Med Chem Lett, 2015) come the findings set out here.

Broadly, the inhibition is the share of the control response that was lost under treatment. Low values mean little suppression, high ones strong suppression. Broadly, the IC50 is the concentration needed to halve the response being measured.

A short description of assay [1]: Resistance factor, ratio of vincristine IC50 to vincristine IC50 in presence of compound for human KB/VCR cells. It counts as functional. An outline of the steps: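 Vincristine was serially diluted from 0.125 to 1 µM and tested with or without 25 µM test sample. Resistance factor is the vincristine IC50 alone divided by the vincristine IC50 with sample.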
The nature of assay [2]: Cytotoxicity against human KB/VCR cells at 25 uM after 72 hrs by SRB method. Type of assay: functional. An outline of the steps:
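Test sample was given alone at 25 µM, and cytotoxicity was expressed as percent inhibition ratio.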
For orientation: The SRB assay estimates cell density from bound dye.

A short description of assay [3]: Cytotoxicity against human KB/VCR cells at 10 uM after 72 hrs by SRB method. It counts as functional.
Assay [4] can be described thus: Cytotoxicity against human KB/VCR cells after 72 hrs by SRB method. It counts as functional, cell-based.

With `CCCCC[C@@H](CCCCCCC[C@H](O)CC(=O)O)O[C@@H]1O[C@H](CO[C@@H]2O[C@@H](C)[C@H](O)[C@@H](O)[C@H]2OC(=O)[C@H](C)[C@@H](C)O)[C@@H](O)[C@H](O)[C@H]1O[C@@H]1O[C@H](CO)[C@@H](O[C@@H]2O[C@@H](C)[C@H](O)[C@@H](OC(=O)[C@H](C)[C@@H](C)O)[C@H]2O)[C@H](O)[C@H]1O`, in assay [1], the “Ratio IC50” value stood at 1.32. Also, the inhibition at 25 µM in assay [2] is 0.83%.
For `CCCCC[C@@H](CCCCCCCCCC(=O)O)O[C@@H]1O[C@H](CO[C@@H]2O[C@@H](C)[C@H](O)[C@@H](O)[C@H]2OC(=O)[C@H](C)[C@@H](C)O)[C@@H](O)[C@H](O)[C@H]1O[C@@H]1O[C@H](CO)[C@@H](O[C@@H]2O[C@@H](C)[C@H](O)[C@@H](OC(=O)[C@H](C)[C@@H](C)O)[C@H]2O)[C@H](O)[C@H]1O`, in that order: 1.19 and 2.52%.
For `CCCCC[C@H](O)CCCCCCCCCC(=O)O[C@H]1[C@H](O[C@H]2C(O)O[C@H](CO)[C@@H](O)[C@@H]2O)O[C@@H](C)[C@H](OC(=O)[C@H](C)[C@@H](C)O)[C@H]1O[C@@H]1O[C@@H](C)[C@H](O)[C@@H](O)[C@H]1O` (some centres not stated), in that order: 1.78 and 1.35%.
For `CCC[C@H](O)CCCCCCCCCC(=O)O[C@H]1[C@H](O[C@H]2C(O)O[C@H](CO)[C@@H](O)[C@@H]2O)O[C@@H](C)[C@@H](OC(=O)[C@H](C)[C@@H](C)O)[C@H]1O[C@@H]1O[C@@H](C)[C@H](O)[C@@H](O)[C@H]1O` (some centres not stated), in that order: 1.03 and 1.64%.
Turning to `CCCCC[C@H](O)CCCCCCCC(=O)O[C@H]1[C@H](O[C@H]2C(O)O[C@H](COC(C)=O)[C@@H](O)[C@@H]2O)O[C@@H](C)[C@@H](OC(=O)[C@H](C)[C@@H](C)O)[C@H]1O[C@@H]1O[C@@H](C)[C@H](O)[C@@H](O)[C@H]1O` (some centres not stated), the “Ratio IC50” value in assay [1] is recorded as 1.36. The inhibition at 25 µM in assay [2] turned out to be 0.85%.
Take `COc1ccc(CCN(C)CCCC(C#N)(c2ccc(OC)c(OC)c2)C(C)C)cc1OC` (configuration not stated): in assay [3], the inhibition at 10 µM amounted to 0.45%.
Regarding `CC[C@]1(O)C[C@H]2CN(CCc3c([nH]c4ccccc34)[C@@](C(=O)OC)(c3cc4c(cc3OC)N(C=O)[C@H]3[C@@](O)(C(=O)OC)[C@H](OC(C)=O)[C@]5(CC)C=CCN6CC[C@]43[C@@H]65)C2)C1` [VINCRISTINE], in assay [4], the IC50 was found to be 570 nM.
